Measured values published in ChEMBL document CHEMBL3526081 (Drug Metab Dispos, 2011).

Assays:
Liver microsome [1] = test: Drug metabolism in human liver microsomes assessed as 5beta-hydroxylcinobufagin formation at 100 uM at 37 degC after 30 mins by UFLC-ESI-MS analysis in presence of 20 uM omeprazole CYP2C19 inhibitor; format: ADME; settings: 0.5 h
Procedure, shortened: (§1)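 Pooled human liver microsomes (10 donors, both sexes) in 100 mM potassium phosphate pH 7.4 were incubated with CB and a selective P450 inhibitor. Reaction was started with NADPH-generating system after 3 min preincubation at 37°C and stopped with ice-cold acetonitrile. Hydroxylated products were quantified by UFLC-DAD at 294 nm; three experiments in duplicate.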

[2] = Ratio of Vmax/Km in Colony-bred Chinese Bama minipig liver microsomes assessed as 5beta-hydroxylcinobufaginn formation at 100 uM […] by UFLC-ESI-MS analysis; format: ADME, Sus scrofa; settings: pig, 0.5 h
[3] = Drug metabolism in Colony-bred Chinese Bama minipig liver microsomes assessed as 1alpha-hydroxylcinobufagin formation at 100 uM at 37 degC after 30 mins by UFLC-ESI-MS analysis; format: ADME, Sus scrofa; settings: pig, 0.5 h, read-out: Km(app)
Procedure, shortened: (§2)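 Liver microsomes (0.3 mg protein/ml) incubated with 100 µM substrate at 37°C for 30 min, in 100 mM potassium phosphate pH 7.4 with NADPH-generating system (1 mM NADP+, 10 mM glucose 6-phosphate, 1 unit/ml G6PDH, 4 mM MgCl2). Acetonitrile ≤1% final. Stopped with ice-cold acetonitrile and centrifuged. Metabolites identified by UFLC-ESI-MS and quantified by UFLC-DAD at 294 nm against authentic standard curves.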

[4] = Drug metabolism in Swiss-Hauschka (ICR) mouse liver microsomes assessed as 1alpha-hydroxylcinobufagin formation at 100 uM at 37 degC after 30 mins by UFLC-ESI-MS analysis in presence of NADPH-generating system; format: ADME; settings: 0.5 h; procedure, shortened: as §2
[5] = Ratio of Vmax/Km in cynomolgus monkey liver microsomes assessed as 1alpha-hydroxylcinobufagin formation at 100 uM […] by UFLC-ESI-MS analysis; format: ADME, Macaca fascicularis; settings: 0.5 h
Liver microsome [6] = test: Drug metabolism in beagle dog liver microsomes assessed as 5beta-hydroxylcinobufaginn formation at 100 uM at 37 degC after 30 mins by UFLC-ESI-MS analysis; format: ADME, Canis lupus familiaris; settings: 0.5 h, read-out: Km(app); procedure, shortened: as §2
Liver microsome [7] = test: Drug metabolism in human liver microsomes assessed as 5beta-hydroxylcinobufagin formation at 100 uM at 37 degC after 30 mins by UFLC-ESI-MS analysis in presence of 2 uM montelukast CYP2C8 inhibitor; format: ADME; settings: 0.5 h; procedure, shortened: as §1
[8] = Drug metabolism in cynomolgus monkey liver microsomes assessed as 5beta-hydroxylcinobufagin formation at 100 uM at 37 degC after 30 mins by UFLC-ESI-MS analysis in presence of NADPH-generating system; format: ADME, Macaca fascicularis; settings: 0.5 h; procedure, shortened: as §2
[9] = Drug metabolism in Colony-bred Chinese Bama minipig liver microsomes assessed as 5beta-hydroxylcinobufaginn formation at 100 uM at 37 degC after 30 mins by UFLC-ESI-MS analysis; format: ADME, Sus scrofa; settings: pig, 0.5 h, read-out: Km(app); procedure, shortened: as §2
Liver microsome [10] = test: Drug metabolism in human liver microsomes assessed as 1alpha-hydroxylcinobufagin formation at 100 uM at 37 degC after 30 mins by UFLC-ESI-MS analysis in presence of 50 uM clomethiazole CYP2E1 inhibitor; format: ADME; settings: 0.5 h; procedure, shortened: as §1
Liver [11] = test: Ratio of Vmax/Km in Swiss-Hauschka (ICR) mouse liver microsomes assessed as 1alpha-hydroxylcinobufagin formation at 100 uM […] by UFLC-ESI-MS analysis; format: ADME; settings: 0.5 h
Liver microsome [12] = test: Drug metabolism in human liver microsomes assessed as 1alpha-hydroxylcinobufagin formation at 100 uM at 37 degC after 30 mins […] in presence of 10 uM furafylline CYP1A2 inhibitor; format: ADME; settings: 0.5 h
[13] = Drug metabolism in Swiss-Hauschka (ICR) mouse liver microsomes assessed as 5beta-hydroxylcinobufaginn formation at 100 uM at 37 degC after 30 mins by UFLC-ESI-MS analysis; format: ADME; settings: 0.5 h, read-out: Km(app); procedure, shortened: as §2
Liver microsome [14] = test: Ratio of Vmax/Km in beagle dog liver microsomes assessed as 1alpha-hydroxylcinobufagin formation at 100 uM […] by UFLC-ESI-MS analysis; format: ADME, Canis lupus familiaris; settings: 0.5 h
[15] = Drug metabolism in cynomolgus monkey liver microsomes assessed as 5beta-hydroxylcinobufaginn formation per mg of protein at 100 uM […] by UFLC-ESI-MS analysis; format: ADME, Macaca fascicularis; settings: 0.5 h
Liver microsome [16] = test: Drug metabolism in beagle dog liver microsomes assessed as 5beta-hydroxylcinobufaginn formation per mg of protein at 100 uM at 37 degC after 30 mins by UFLC-ESI-MS analysis; format: ADME, Canis lupus familiaris; settings: 0.5 h; procedure, shortened: as §2
[17] = Drug metabolism in cynomolgus monkey liver microsomes assessed as 1alpha-hydroxylcinobufagin formation at 100 uM at 37 degC after 30 mins by UFLC-ESI-MS analysis; format: ADME, Macaca fascicularis; settings: 0.5 h, read-out: Km(app); procedure, shortened: as §2
[18] = Drug metabolism in Colony-bred Chinese Bama minipig liver microsomes assessed as 1alpha-hydroxylcinobufagin formation at 100 uM at 37 degC after 30 mins by UFLC-ESI-MS analysis in presence of 10 uM sulfaphenazole CYP2C9 inhibitor; format: ADME, Sus scrofa; settings: pig, 0.5 h
Procedure, shortened: (§3)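 Chemical inhibition: selective P450 inhibitors (furafylline, sulfaphenazole, ketoconazole) added to liver microsome incubations in 100 mM potassium phosphate pH 7.4 with NADPH-generating system at 37°C. Hydroxylated metabolite formation quantified by UFLC at 294 nm against standards. Mean ± S.D. of three experiments in duplicate.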

[19] = Drug metabolism in Colony-bred Chinese Bama minipig liver microsomes assessed as 1alpha-hydroxylcinobufagin formation at 100 uM at 37 degC after 30 mins by UFLC-ESI-MS analysis in presence of 10 uM furafylline CYP1A2 inhibitor; format: ADME, Sus scrofa; settings: pig, 0.5 h; procedure, shortened: as §3
[20] = Drug metabolism in cynomolgus monkey liver microsomes assessed as 5beta-hydroxylcinobufaginn formation at 100 uM […] by UFLC-ESI-MS analysis; format: ADME, Macaca fascicularis; settings: 0.5 h, read-out: Km(app)
Liver microsome [21] = test: Drug metabolism in human liver microsomes assessed as 5beta-hydroxylcinobufagin formation at 100 uM at 37 degC after 30 mins by UFLC-ESI-MS analysis in presence of 10 uM quinidine CYP2D6 inhibitor; format: ADME; settings: 0.5 h; procedure, shortened: as §1
Liver [22] = test: Ratio of Vmax/Km in Swiss-Hauschka (ICR) mouse liver microsomes assessed as 5beta-hydroxylcinobufaginn formation at 100 uM […] by UFLC-ESI-MS analysis; format: ADME; settings: 0.5 h
[23] = Drug metabolism in cynomolgus monkey liver microsomes assessed as 1alpha-hydroxylcinobufagin formation at 100 uM at 37 degC after 30 mins by UFLC-ESI-MS analysis in presence of 10 uM sulfaphenazole CYP2C9 inhibitor; format: ADME, Macaca fascicularis; settings: 0.5 h; procedure, shortened: as §3
Liver microsome [24] = test: Drug metabolism in human liver microsomes assessed as 5beta-hydroxylcinobufagin formation at 100 uM at 37 degC after 30 mins […] in presence of 2.5 uM 8-methoxypsoralen CYP2A6 inhibitor; format: ADME; settings: 0.5 h
[25] = Drug metabolism in Colony-bred Chinese Bama minipig liver microsomes assessed as 5beta-hydroxylcinobufagin formation at 100 uM at 37 degC after 30 mins by UFLC-ESI-MS analysis in presence of NADPH-generating system; format: ADME, Sus scrofa; settings: pig, 0.5 h; procedure, shortened: as §2
[26] = Ratio of Vmax/Km in cynomolgus monkey liver microsomes assessed as 5beta-hydroxylcinobufaginn formation at 100 uM […] by UFLC-ESI-MS analysis; format: ADME, Macaca fascicularis; settings: 0.5 h
Liver microsome [27] = test: Drug metabolism in human liver microsomes assessed as 5beta-hydroxylcinobufagin formation at 100 uM at 37 degC after 30 mins […] in presence of 10 uM sulfaphenazole CYP2C9 inhibitor; format: ADME; settings: 0.5 h

Structure (SMILES): CC(=O)O[C@H]1[C@H]2O[C@]23[C@@H]2CC[C@@H]4C[C@@H](O)CC[C@]4(C)[C@H]2CC[C@]3(C)[C@H]1c1ccc(=O)oc1 [CINOBUFAGIN]
- Drug metabolism (Liver microsome [1]): metabolite_detected
- Vmax/Km [2]: 54.6 µL/min/mg
- Km [3]: 17.2 µM
- Drug metabolism [4]: metabolite_detected
- Vmax/Km [5]: 62 µL/min/mg
- Km (Liver microsome [6]): 3.4 µM
- Drug metabolism (Liver microsome [7]): metabolite_detected
- Drug metabolism [8]: metabolite_detected
- Km [9]: 11.9 µM
- Drug metabolism (Liver microsome [10]): metabolite_detected
- Vmax/Km (Liver [11]): 595 µL/min/mg
- Drug metabolism (Liver microsome [12]): metabolite_detected
- Km [13]: 10.1 µM
- Vmax/Km (Liver microsome [14]): 387.9 µL/min/mg
- Vmax [15]: 1.84 nmol/min/mg
- Vmax (Liver microsome [16]): 0.44 nmol/min/mg
- Km [17]: 34.2 µM
- Drug metabolism [18]: metabolite_detected
- Drug metabolism [19]: metabolite_detected
- Km [20]: 8.5 µM
- Drug metabolism (Liver microsome [21]): metabolite_detected
- Vmax/Km (Liver [22]): 644.6 µL/min/mg
- Drug metabolism [23]: metabolite_detected
- Drug metabolism (Liver microsome [24]): metabolite_detected
- Drug metabolism [25]: metabolite_detected
- Vmax/Km [26]: 216.5 µL/min/mg
- Drug metabolism (Liver microsome [27]): metabolite_detected
